We go through 2 compounds from ChEMBL document CHEMBL1133450, “Synthesis and antitumor activity of thieno-separated tricyclic purines” (2000).

Assay [1] relates to HCT-116. Briefly: Tested for percentage inhibition of HCT116 cell growth after 24 hr at 0.1 uM. The following applies: Homo sapiens, HCT-116, 24 h; values are per cent of control. It is filed as functional. Put shortly:
(§1)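 HCT116 cells grown in DMEM with 2 mM L-glutamine, penicillin/streptomycin, nonessential amino acids, 10% heat-inactivated FBS, 37 °C, 5% CO2. Seeded at 500 cells/well, 72 h later refed with serum-containing medium plus DMSO vehicle or agent. CellTiter96 read-out at 24, 48 or 72 h of treatment, expressed as % of DMSO-treated cells. Mean ± SEM, n = 3-5. Student's t-test, significance p < 0.05.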

In assay [2] the test system is HCT-116. Briefly: Tested for percentage inhibition of HCT116 cell growth after 48 hr at 100 uM, (p<0.05). In kind it is functional. Particulars: Homo sapiens, HCT-116, 48 h; values are per cent of control. Put shortly: as §1
Assay [3] deals with HCT-116. Briefly: Tested for percentage inhibition of HCT116 cell growth after 48 hr at 10 uM. The following applies: Homo sapiens, HCT-116, 48 h; values are per cent of control. In kind it is functional. Put shortly:
as §1

The test system of assay [4] is HCT-116. Briefly: Tested for percentage inhibition of HCT116 cell growth after 48 hr at 1 uM. The following applies: Homo sapiens, HCT-116, 48 h; values are per cent of control. It is filed as functional. Put shortly: as §1
Assay [5] concerns HCT-116. The assay is described as follows: Tested for percentage inhibition of HCT116 cell growth after 72 hr at 0.1 uM, (p<0.05). In kind it is functional. Particulars: Homo sapiens, HCT-116, 72 h; values are per cent of control. Put shortly: as §1
Assay [6] has as its system HCT-116. The assay is described as follows: Tested for percentage inhibition of HCT116 cell growth after 72 hr at 100 uM, (p<0.05). Particulars: Homo sapiens, HCT-116, 72 h; values are per cent of control. It is filed as functional. Put shortly:
as §1

Assay [7] relates to HCT-116. Briefly: Tested for percentage inhibition of HCT116 cell growth after 24 hr at 1 uM. In kind it is functional. The following applies: Homo sapiens, HCT-116, 24 h; values are per cent of control. Put shortly: as §1
The subject of assay [8] is HCT-116. Briefly: Tested for HCT116 cell growth as percentage of control after 72 hr at 1 uM. Particulars: Homo sapiens, HCT-116, 72 h.
In assay [9] the test system is HCT-116. The assay is described as follows: Tested for HCT116 cell growth as percentage of control after 72 hr at 10 uM. Particulars: Homo sapiens, HCT-116, 72 h.
The test system of assay [10] is HCT-116. The assay is described as follows: Tested for HCT116 cell growth as percentage of control after 24 hr at 10 uM. The following applies: Homo sapiens, HCT-116, 24 h.
Assay [11] has as its system HCT-116. The assay is described as follows: Tested for HCT116 cell growth as percentage of control after 24 hr at 100 uM. The following applies: Homo sapiens, HCT-116, 24 h.
Assay [12] deals with HCT-116. Briefly: Tested for HCT116 cell growth as percentage of control after 48 hr at 0.1 uM. Particulars: Homo sapiens, HCT-116, 48 h.
Assay [13] concerns HCT-116. The assay is described as follows: Tested for percentage inhibition of HCT116 cell growth after 72 hr at 0.1 uM. It is filed as functional. The following applies: Homo sapiens, HCT-116, 72 h; values are per cent of control. Put shortly:
as §1

Assay [14] has as its system HCT-116. The assay is described as follows: Tested for HCT116 cell growth as percentage of control after 24 hr at 10 uM. The following applies: Homo sapiens, HCT-116, 24 h. The source holds these as a separate data set.
The test system of assay [15] is HCT-116. Briefly: Tested for HCT116 cell growth as percentage of control after 48 hr at 100 uM, (p<0.005). Particulars: Homo sapiens, HCT-116, 48 h.

On to `Nc1nc(O)c2sc3[nH]cnc3c2n1`, for which the growth, % of control at 0.1 µM in the assay on HCT-116 [1] is 98.7%; with HCT-116 [5] it was 107%; in the assay with HCT-116 [12], 96.8%. The growth, % of control at 100 µM with HCT-116 [2] amounted to 77%; in the assay on HCT-116 [6] it was 76.1%; in the assay on HCT-116 [11], 75.8%. Moreover, the values for the growth (% of control) at 10 µM with HCT-116 [3], in the assay with HCT-116 [9] and in the assay on HCT-116 [10] were 85%, 99.5% and 93.2%, respectively. The growth, % of control at 1 µM is 95.9% in the assay on HCT-116 [4], 96.7% in the assay with HCT-116 [7] and 117% in the assay with HCT-116 [8].
As to `Nc1ncnc2c1sc1nc[nH]c12`, the growth, % of control at 0.1 µM with HCT-116 [1] stood at 96.1%; with HCT-116 [13] it was 101%; with HCT-116 [12], 105%. Moreover, the growth (% of control) at 10 µM in the assay with HCT-116 [3] turned out to be 105%; with HCT-116 [9], 93.8%; in the assay with HCT-116 [14], 105%. For the same compound, the growth, % of control at 1 µM with HCT-116 [4] was found to be 98.3%; in the assay with HCT-116 [7], 107%; with HCT-116 [8], 96.1%. In addition, the growth, % of control at 100 µM in the assay with HCT-116 [6] is 51.5%; in the assay with HCT-116 [11], 82%; in the assay on HCT-116 [15], 71.5%.
